ChEMBL document CHEMBL4152256, “Structure-activity relationship of new antimalarial 1-aryl-3-susbtituted propanol derivatives: Synthesis, preliminary toxicity profiling, parasite life cycle stage studies, target exploration, and targeted delivery” (Eur J Med Chem, 2018)

Assays:
[1] = Genotoxicity in Salmonella typhimurium TA1535 harboring pSK1002 assessed as umu gene induction at 0.008 mg/ml in absence of Sprague-Dawley rat liver S9 fraction after by SOS/umu assay relative to control; type: toxicity, organism-based; conditions: salmonella enterica subsp. enterica serovar typhimurium, read-out: FC
[2] = Genotoxicity in Salmonella typhimurium TA1535 harboring pSK1002 assessed as survival at 0.004 mg/ml in absence of Sprague-Dawley rat liver S9 fraction after by SOS/umu assay relative to control; type: toxicity, organism-based; conditions: salmonella enterica subsp. enterica serovar typhimurium, read-out: Survival
[3] = Solubility of the compound in DSPC:cholesterol:DSPE-PEG2000-Mal:DOPE-Rho lipid mixture at 250 uM; type: physicochemical
How it was run: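 Compound added at 250 µM drug to the initial liposome lipid mixture (10 mM total lipid); precipitation and UV-visible absorbance above 300 nm assessed after encapsulation, removal of unencapsulated material and extraction with 1% w/v SDS in RPMI-A.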

[4] = Genotoxicity in Salmonella typhimurium TA1535 harboring pSK1002 assessed as umu gene induction at 0.0002 mg/ml in presence of Sprague-Dawley rat liver S9 fraction after by SOS/umu assay relative to control; type: toxicity, organism-based; conditions: salmonella enterica subsp. enterica serovar typhimurium, read-out: FC
Plasmodium falciparum [5] = test: Antiplasmodial activity against chloroquine-sensitive Plasmodium falciparum 3D7 by [3H]-hypoxanthine incorporation assay; type: functional, organism-based; conditions: Plasmodium falciparum, 3D7
How it was run: (§1)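 Blood-stage P. falciparum 3D7 and FCR-3 were tested by a modified [3H]-hypoxanthine incorporation assay. Chloroquine was the reference in all runs.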

[6] = Genotoxicity in Salmonella typhimurium TA1535 harboring pSK1002 assessed as survival at 0.008 mg/ml in absence of Sprague-Dawley rat liver S9 fraction after by SOS/umu assay relative to control; type: toxicity, organism-based; conditions: salmonella enterica subsp. enterica serovar typhimurium, read-out: Survival
[7] = Cytotoxicity against human HepG2A16 cells by MTT assay; type: cell-based; conditions: HepG2A16 cells
How it was run: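 MTT viability assay on HepG2-A16 cells, giving CC50 values.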

[8] = Genotoxicity in Salmonella typhimurium TA1535 harboring pSK1002 assessed as survival at 0.002 mg/ml in presence of Sprague-Dawley rat liver S9 fraction after by SOS/umu assay relative to control; type: toxicity, organism-based; conditions: salmonella enterica subsp. enterica serovar typhimurium, read-out: Survival
[9] = Genotoxicity in Salmonella typhimurium TA1535 harboring pSK1002 assessed as survival at 0.0002 mg/ml in presence of Sprague-Dawley rat liver S9 fraction after by SOS/umu assay relative to control; type: toxicity, organism-based; conditions: salmonella enterica subsp. enterica serovar typhimurium, read-out: Survival
[10] = Genotoxicity in Salmonella typhimurium TA1535 harboring pSK1002 assessed as survival at 0.016 mg/ml in absence of Sprague-Dawley rat liver S9 fraction after by SOS/umu assay relative to control; type: toxicity, organism-based; conditions: salmonella enterica subsp. enterica serovar typhimurium, read-out: Survival
[11] = Genotoxicity in Salmonella typhimurium TA1535 harboring pSK1002 assessed as umu gene induction at 0.002 mg/ml in absence of Sprague-Dawley rat liver S9 fraction after by SOS/umu assay relative to control; type: toxicity, organism-based; conditions: salmonella enterica subsp. enterica serovar typhimurium, read-out: FC
[12] = Genotoxicity in Salmonella typhimurium TA1535 harboring pSK1002 assessed as umu gene induction at 0.0005 mg/ml in presence of Sprague-Dawley rat liver S9 fraction after by SOS/umu assay relative to control; type: toxicity, organism-based; conditions: salmonella enterica subsp. enterica serovar typhimurium, read-out: FC
[13] = Selectivity index, ratio of CC50 for human HepG2A16 cells by MTT assay to IC50 for multidrug-resistant Plasmodium falciparum FCR-3; type: toxicity; conditions: HepG2A16 cells, read-out: Ratio CC50/IC50
How it was run: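 HepG2-A16 human hepatoma cells were tested by MTT viability assay to give CC50. Blood-stage activity was measured against the multidrug-resistant P. falciparum FCR-3 strain by [3H]-hypoxanthine incorporation to give IC50. SI = CC50 HepG2 / FCR-3 IC50.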

[14] = Genotoxicity in Salmonella typhimurium TA1535 harboring pSK1002 assessed as survival at 0.002 mg/ml in absence of Sprague-Dawley rat liver S9 fraction after by SOS/umu assay relative to control; type: toxicity, organism-based; conditions: salmonella enterica subsp. enterica serovar typhimurium, read-out: Survival
[15] = Genotoxicity in Salmonella typhimurium TA1535 harboring pSK1002 assessed as survival at 0.0002 mg/ml in absence of Sprague-Dawley rat liver S9 fraction after by SOS/umu assay relative to control; type: toxicity, organism-based; conditions: salmonella enterica subsp. enterica serovar typhimurium, read-out: Survival
[16] = Genotoxicity in Salmonella typhimurium TA1535 harboring pSK1002 assessed as umu gene induction at 0.0002 mg/ml in absence of Sprague-Dawley rat liver S9 fraction after by SOS/umu assay relative to control; type: toxicity, organism-based; conditions: salmonella enterica subsp. enterica serovar typhimurium, read-out: FC
[17] = Genotoxicity in Salmonella typhimurium TA1535 harboring pSK1002 assessed as umu gene induction at 0.004 mg/ml in absence of Sprague-Dawley rat liver S9 fraction after by SOS/umu assay relative to control; type: toxicity, organism-based; conditions: salmonella enterica subsp. enterica serovar typhimurium, read-out: FC
[18] = Genotoxicity in Salmonella typhimurium TA1535 harboring pSK1002 assessed as umu gene induction at 0.004 mg/ml in presence of Sprague-Dawley rat liver S9 fraction after by SOS/umu assay relative to control; type: toxicity, organism-based; conditions: salmonella enterica subsp. enterica serovar typhimurium, read-out: FC
[19] = Genotoxicity in Salmonella typhimurium TA1535 harboring pSK1002 assessed as survival at 0.0005 mg/ml in absence of Sprague-Dawley rat liver S9 fraction after by SOS/umu assay relative to control; type: toxicity, organism-based; conditions: salmonella enterica subsp. enterica serovar typhimurium, read-out: Survival
[20] = Genotoxicity in Salmonella typhimurium TA1535 harboring pSK1002 assessed as umu gene induction at 0.001 mg/ml in absence of Sprague-Dawley rat liver S9 fraction after by SOS/umu assay relative to control; type: toxicity, organism-based; conditions: salmonella enterica subsp. enterica serovar typhimurium, read-out: FC
[21] = Genotoxicity in Salmonella typhimurium TA1535 harboring pSK1002 assessed as umu gene induction at 0.0005 mg/ml in absence of Sprague-Dawley rat liver S9 fraction after by SOS/umu assay relative to control; type: toxicity, organism-based; conditions: salmonella enterica subsp. enterica serovar typhimurium, read-out: FC
[22] = Genotoxicity in Salmonella typhimurium TA1535 harboring pSK1002 assessed as survival at 0.001 mg/ml in presence of Sprague-Dawley rat liver S9 fraction after by SOS/umu assay relative to control; type: toxicity, organism-based; conditions: salmonella enterica subsp. enterica serovar typhimurium, read-out: Survival
[23] = Genotoxicity in Salmonella typhimurium TA1535 harboring pSK1002 assessed as survival at 0.0005 mg/ml in presence of Sprague-Dawley rat liver S9 fraction after by SOS/umu assay relative to control; type: toxicity, organism-based; conditions: salmonella enterica subsp. enterica serovar typhimurium, read-out: Survival
[24] = Genotoxicity in Salmonella typhimurium TA1535 harboring pSK1002 assessed as umu gene induction at 0.016 mg/ml in presence of Sprague-Dawley rat liver S9 fraction after by SOS/umu assay relative to control; type: toxicity, organism-based; conditions: salmonella enterica subsp. enterica serovar typhimurium, read-out: FC
[25] = Genotoxicity in Salmonella typhimurium TA1535 harboring pSK1002 assessed as survival at 0.004 mg/ml in presence of Sprague-Dawley rat liver S9 fraction after by SOS/umu assay relative to control; type: toxicity, organism-based; conditions: salmonella enterica subsp. enterica serovar typhimurium, read-out: Survival
Plasmodium falciparum [26] = test: Antiplasmodial activity against multidrug-resistant Plasmodium falciparum FCR-3 by [3H]-hypoxanthine incorporation assay; type: functional, organism-based, FCR-3/Gambia; conditions: Plasmodium falciparum, FCR-3/Gambia; how it was run: as §1
[27] = Genotoxicity in Salmonella typhimurium TA1535 harboring pSK1002 assessed as survival at 0.016 mg/ml in presence of Sprague-Dawley rat liver S9 fraction after by SOS/umu assay relative to control; type: toxicity, organism-based; conditions: salmonella enterica subsp. enterica serovar typhimurium, read-out: Survival
[28] = Genotoxicity in Salmonella typhimurium TA1535 harboring pSK1002 assessed as umu gene induction at 0.001 mg/ml in presence of Sprague-Dawley rat liver S9 fraction after by SOS/umu assay relative to control; type: toxicity, organism-based; conditions: salmonella enterica subsp. enterica serovar typhimurium, read-out: FC
[29] = Genotoxicity in Salmonella typhimurium TA1535 harboring pSK1002 assessed as survival at 0.008 mg/ml in presence of Sprague-Dawley rat liver S9 fraction after by SOS/umu assay relative to control; type: toxicity, organism-based; conditions: salmonella enterica subsp. enterica serovar typhimurium, read-out: Survival
[30] = Genotoxicity in Salmonella typhimurium TA1535 harboring pSK1002 assessed as survival at 0.001 mg/ml in absence of Sprague-Dawley rat liver S9 fraction after by SOS/umu assay relative to control; type: toxicity, organism-based; conditions: salmonella enterica subsp. enterica serovar typhimurium, read-out: Survival
[31] = Genotoxicity in Salmonella typhimurium TA1535 harboring pSK1002 assessed as umu gene induction at 0.008 mg/ml in presence of Sprague-Dawley rat liver S9 fraction after by SOS/umu assay relative to control; type: toxicity, organism-based; conditions: salmonella enterica subsp. enterica serovar typhimurium, read-out: FC
[32] = Genotoxicity in Salmonella typhimurium TA1535 harboring pSK1002 assessed as umu gene induction at 0.002 mg/ml in presence of Sprague-Dawley rat liver S9 fraction after by SOS/umu assay relative to control; type: toxicity, organism-based; conditions: salmonella enterica subsp. enterica serovar typhimurium, read-out: FC
[33] = Genotoxicity in Salmonella typhimurium TA1535 harboring pSK1002 assessed as umu gene induction at 0.016 mg/ml in absence of Sprague-Dawley rat liver S9 fraction after by SOS/umu assay relative to control; type: toxicity, organism-based; conditions: salmonella enterica subsp. enterica serovar typhimurium, read-out: FC

SMILES: OC(CCN1CCN(C(c2ccccc2)c2ccccc2)CC1)c1ccc(Cl)cc1 (stereo unspecified)
- fold induction at 0.008 mg/ml [1]: 0.9
- viability at 0.004 mg/ml [2]: 102%
- solubility [3]: Insoluble
- fold induction at 0.0002 mg/ml [4]: 1
- IC50 (Plasmodium falciparum [5]): 24.9 µM
- viability at 0.008 mg/ml [6]: 125%
- CC50 [7]: 462 µM
- viability at 0.002 mg/ml [8]: 88.9%
- viability at 0.0002 mg/ml [9]: 96.4%
- viability at 0.016 mg/ml [10]: 112%
- fold induction at 0.002 mg/ml [11]: 1
- fold induction at 0.0005 mg/ml [12]: 0.6
- selectivity ratio [13]: 118
- viability at 0.002 mg/ml [14]: 108%
- viability at 0.0002 mg/ml [15]: 105%
- fold induction at 0.0002 mg/ml [16]: 1
- fold induction at 0.004 mg/ml [17]: 1
- fold induction at 0.004 mg/ml [18]: 1
- viability at 0.0005 mg/ml [19]: 110%
- fold induction at 0.001 mg/ml [20]: 1.1
- fold induction at 0.0005 mg/ml [21]: 0.9
- viability at 0.001 mg/ml [22]: 96.7%
- viability at 0.0005 mg/ml [23]: 94.3%
- fold induction at 0.016 mg/ml [24]: 1.1
- viability at 0.004 mg/ml [25]: 89.5%
- IC50 (Plasmodium falciparum [26]): 3.93 µM
- viability at 0.016 mg/ml [27]: 86.6%
- fold induction at 0.001 mg/ml [28]: 0.6
- viability at 0.008 mg/ml [29]: 98.8%
- viability at 0.001 mg/ml [30]: 106%
- fold induction at 0.008 mg/ml [31]: 0.9
- fold induction at 0.002 mg/ml [32]: 0.7
- fold induction at 0.016 mg/ml [33]: 0.9

SMILES: OC(CCN1CCN(C(c2ccccc2)c2ccccc2)CC1)c1ccc(Br)cc1 (stereo unspecified)
- fold induction at 0.008 mg/ml [1]: 1.1
- viability at 0.004 mg/ml [2]: 114%
- solubility [3]: Insoluble
- fold induction at 0.0002 mg/ml [4]: 1
- IC50 (Plasmodium falciparum [5]): 52.2 µM
- viability at 0.008 mg/ml [6]: 116%
- CC50 [7]: 351 µM
- viability at 0.002 mg/ml [8]: 85.9%
- viability at 0.0002 mg/ml [9]: 96.7%
- viability at 0.016 mg/ml [10]: 121%
- fold induction at 0.002 mg/ml [11]: 1.1
- fold induction at 0.0005 mg/ml [12]: 0.5
- selectivity ratio [13]: 114
- viability at 0.002 mg/ml [14]: 105%
- viability at 0.0002 mg/ml [15]: 107%
- fold induction at 0.0002 mg/ml [16]: 0.8
- fold induction at 0.004 mg/ml [17]: 1
- fold induction at 0.004 mg/ml [18]: 1
- viability at 0.0005 mg/ml [19]: 108%
- fold induction at 0.001 mg/ml [20]: 1
- fold induction at 0.0005 mg/ml [21]: 0.8
- viability at 0.001 mg/ml [22]: 84.1%
- viability at 0.0005 mg/ml [23]: 104%
- fold induction at 0.016 mg/ml [24]: 1
- viability at 0.004 mg/ml [25]: 87.2%
- IC50 (Plasmodium falciparum [26]): 3.09 µM
- viability at 0.016 mg/ml [27]: 87.8%
- fold induction at 0.001 mg/ml [28]: 0.7
- viability at 0.008 mg/ml [29]: 98.1%
- viability at 0.001 mg/ml [30]: 98.3%
- fold induction at 0.008 mg/ml [31]: 0.9
- fold induction at 0.002 mg/ml [32]: 0.8
- fold induction at 0.016 mg/ml [33]: 0.8
